Results on five molecules are retold here after ChEMBL document CHEMBL4477167, “Limonoids and Triterpenoids as 11β-HSD1 Inhibitors from Walsura robusta” (J Nat Prod, 2016).

A value given as a limit tells only on which side of the number the result lay.

In test [1] the target is 11-beta-hydroxysteroid dehydrogenase 1 (Mus musculus, UniProt P50172). Put plainly: Inhibition of mouse microsomal 11beta-HSD1 overexpressed in HEK293 cells using [3H]-cortisone as substrate assessed as formation of [3H]-cortisol using [3H]cortisone by scintillation proximity assay in presence of NADPH.
The target in test [2] is 11-beta-hydroxysteroid dehydrogenase 1 (Mus musculus) (UniProt P50172). Nature of the test: Inhibition of mouse microsomal 11beta-HSD1 overexpressed in HEK293 cells using [3H]-cortisone as substrate assessed as formation of [3H]-cortisol at 10 uM using [3H]cortisone by scintillation proximity assay in presence of NADPH. In outline:
(§1)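 Human or mouse 11β-HSD1 inhibition measured in vitro by scintillation proximity assay (SPA). Every isolate was first screened at a single concentration of 10 μM. […] Glycyrrhetinic acid served as the positive control. Other assay conditions follow an earlier report.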
(In general: SPA uses beads or plates that emit light when radiolabelled molecules are held near them.)

For test [3], the target named is T1, 11-beta-hydroxysteroid dehydrogenase 1 (Homo sapiens, UniProt P28845). Put plainly: Inhibition of human microsomal 11beta-HSD1 overexpressed in HEK293 cells using [3H]-cortisone as substrate assessed as formation of [3H]-cortisol at 10 uM using [3H]cortisone by scintillation proximity assay in presence of NADPH. In outline: as §1
Target sequence in this assay (P28845 whole entry, looked up): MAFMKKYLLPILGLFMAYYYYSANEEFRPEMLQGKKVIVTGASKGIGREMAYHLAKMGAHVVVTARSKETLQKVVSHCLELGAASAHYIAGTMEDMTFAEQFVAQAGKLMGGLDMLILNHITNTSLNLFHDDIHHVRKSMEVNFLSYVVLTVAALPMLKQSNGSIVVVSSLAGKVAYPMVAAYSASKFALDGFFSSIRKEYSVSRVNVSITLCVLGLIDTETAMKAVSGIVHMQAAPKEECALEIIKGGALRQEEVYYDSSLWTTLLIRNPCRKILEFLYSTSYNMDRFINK
Test [4] concerns the target T1, 11-beta-hydroxysteroid dehydrogenase 1. Put plainly: Inhibition of human microsomal 11beta-HSD1 overexpressed in HEK293 cells using [3H]-cortisone as substrate assessed as formation of [3H]-cortisol using [3H]cortisone by scintillation proximity assay in presence of NADPH.
Target sequence in this assay (P28845 whole entry): as the sequence (P28845 whole entry, looked up) above

Sequence of 11-beta-hydroxysteroid dehydrogenase 1 (Mus musculus, UniProt P50172) (P50172 whole entry): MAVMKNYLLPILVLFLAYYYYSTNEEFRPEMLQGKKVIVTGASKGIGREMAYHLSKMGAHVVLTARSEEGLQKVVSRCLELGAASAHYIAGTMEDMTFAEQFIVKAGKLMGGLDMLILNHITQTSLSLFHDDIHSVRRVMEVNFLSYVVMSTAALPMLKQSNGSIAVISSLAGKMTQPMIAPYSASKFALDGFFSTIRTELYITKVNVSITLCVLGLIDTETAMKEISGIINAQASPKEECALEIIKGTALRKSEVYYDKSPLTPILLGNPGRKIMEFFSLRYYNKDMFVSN
Sequence of 11-beta-hydroxysteroid dehydrogenase 1 (Mus musculus) (P50172 whole entry, looked up): as the sequence (P50172 whole entry) above

Usually IC50 stands for the point on the concentration scale where inhibition reaches its midpoint. By inhibition is commonly meant the drop in the measured response relative to a control, in per cent. As for `C[C@@H](C[C@@H](O)[C@@H]1OC1(C)C)[C@H]1CC[C@@]2(C)C3=CC[C@H]4C(C)(C)C(=O)CC[C@]4(C)[C@H]3CC[C@]12C`, in test [1] (read-out: IC50), the IC50 turned out to be 690 nM. Moreover, the values for the inhibition in test [2] and in test [3] were more than 50% and less than 50%, respectively.
The like results for `C[C@@H](C[C@@H](O)[C@@H]1OC1(C)C)[C@H]1CC[C@@]2(C)C3=CC[C@H]4C(C)(C)[C@@H](O)CC[C@]4(C)[C@H]3CC[C@]12C` were, in that order, 3800 nM, more than 50% and less than 50%.
Turning to `CC(=O)O[C@H]1C[C@@]2(C)[C@H](c3ccoc3)C[C@H]3O[C@]32[C@]2(C)C(=O)C(O)=C3C(C)(C)C(=O)C=C[C@]3(C)[C@@H]12`, the IC50 result in test [1] (hek293) is “Not Active”; in test [4] it was 9900 nM. The inhibition in test [3] is more than 50%.
As to `C[C@@H]([C@@H]1O[C@@H]1C(O)C(C)(C)O)[C@@H]1CC[C@]2(C)C3=CC[C@H]4C(C)(C)[C@H](O)CC[C@]4(C)[C@H]3CC[C@@]12C` (stereo partly specified), the IC50 was found to be 1200 nM in test [1] (read-out: IC50) and 1900 nM in test [4]. Further, the inhibition in test [2] and in test [3] was more than 50% each time.
As for `C[C@@H](C[C@@H](O)[C@H](O)C(C)(C)O)[C@@H]1CC[C@]2(C)C3=CC[C@H]4C(C)(C)C(=O)CC[C@]4(C)[C@H]3CC[C@@]12C`, in test [1] (read-out: IC50), the IC50 was found to be 880 nM. The inhibition in test [2] was more than 50%; in test [3] it was less than 50%.
